Measured values as given in ChEMBL document CHEMBL2407075, “Sulphonamido-quinoxalines: search for anticancer agent” (Eur J Med Chem, 2013).

Tests used:
Assay type in all cases: functional
T47D [1] = assay: Growth inhibition of human T47D cells assessed as cell growth at 10^-4 M after 48 hrs by sulforhodamine B assay; details: read-out: Activity
SK-OV-3 = assay: Growth inhibition of human SKOV3 cells assessed as cell growth at 10^-4 M after 48 hrs by sulforhodamine B assay; details: SK-OV-3, 48 h, read-out: Activity
[2] = Growth inhibition of human NCI-ADR-RES cells assessed as cell growth at 10^-4 M after 48 hrs by sulforhodamine B assay; details: read-out: Activity
OVCAR-5 = assay: Growth inhibition of human OVCAR5 cells assessed as cell growth at 10^-4 M after 48 hrs by sulforhodamine B assay; details: OVCAR-5, 48 h, read-out: Activity
SK-MEL-28 = assay: Growth inhibition of human SK-MEL-28 cells assessed as cell growth at 10^-4 M after 48 hrs by sulforhodamine B assay; details: SK-MEL-28, 48 h, read-out: Activity
SK-MEL-5 [3] = assay: Growth inhibition of human SK-MEL-5 cells assessed as cell growth at 10^-4 M after 48 hrs by sulforhodamine B assay; details: SK-MEL-5, 48 h, read-out: Activity
M14 [4] = assay: Growth inhibition of human M14 cells assessed as cell growth at 10^-4 M after 48 hrs by sulforhodamine B assay; details: M14, 48 h, read-out: Activity
NCI-H522 = assay: Growth inhibition of human NCI-H522 cells assessed as cell growth at 10^-4 M after 48 hrs by sulforhodamine B assay; details: NCI-H522, 48 h, read-out: Activity
COLO 205 = assay: Growth inhibition of human COLO205 cells assessed as cell growth at 10^-4 M after 48 hrs by sulforhodamine B assay; details: COLO 205, 48 h, read-out: Activity
Method in brief: (§1)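 Five-dose NCI-60 run (0.01, 0.1, 1, 10 and 100 µM, as 10-fold dilutions from a DMSO stock made at 400× the top final level). Cells were grown in RPMI 1640 with 5% FBS and 2 mM glutamine and plated for 24 h. They were then exposed for 48 h at 37 °C and 5% CO2. TCA fixation was followed by SRB staining with A515 read-out. Percent growth was taken relative to time-zero and control plates.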

SK-MEL-5 [5] = assay: Growth inhibition of human SK-MEL-5 cells assessed as cell growth at 10^-5 M after 48 hrs by sulforhodamine B assay; details: SK-MEL-5, 48 h, read-out: Activity
MDA-MB-435 [6] = assay: Growth inhibition of human MDA-MB-435 cells assessed as cell growth at 10^-5 M after 48 hrs by sulforhodamine B assay; details: MDA-MB-435, 48 h, read-out: Activity
SF-295 = assay: Growth inhibition of human SF295 cells assessed as cell growth at 10^-5 M after 48 hrs by sulforhodamine B assay; details: SF-295, 48 h, read-out: Activity
SF-268 = assay: Growth inhibition of human SF268 cells assessed as cell growth at 10^-5 M after 48 hrs by sulforhodamine B assay; details: SF-268, 48 h, read-out: Activity
MDA-MB-231 [7] = assay: Growth inhibition of human MDA-MB-231 cells assessed as cell growth at 10^-6 M after 48 hrs by sulforhodamine B assay; details: MDA-MB-231, 48 h, read-out: Activity
U-251 = assay: Growth inhibition of human U251 cells assessed as cell growth at 10^-6 M after 48 hrs by sulforhodamine B assay; details: U-251, 48 h, read-out: Activity
MDA-MB-231 [8] = assay: Growth inhibition of human MDA-MB-231 cells assessed as cell growth at 10^-7 M after 48 hrs by sulforhodamine B assay; details: MDA-MB-231, 48 h, read-out: Activity
ACHN = assay: Growth inhibition of human ACHN cells assessed as cell growth at 10^-7 M after 48 hrs by sulforhodamine B assay; details: read-out: Activity; method in brief: as §1
MDA-MB-435 [9] = assay: Growth inhibition of human MDA-MB-435 cells assessed as cell growth at 10^-7 M after 48 hrs by sulforhodamine B assay; details: MDA-MB-435, 48 h, read-out: Activity
M14 [10] = assay: Growth inhibition of human M14 cells assessed as cell growth at 10^-7 M after 48 hrs by sulforhodamine B assay; details: M14, 48 h, read-out: Activity
IGROV-1 = assay: Growth inhibition of human IGROV1 cells assessed as cell growth at 10^-8 M after 48 hrs by sulforhodamine B assay; details: IGROV-1, 48 h, read-out: Activity
SNB-75 = assay: Growth inhibition of human SNB75 cells assessed as cell growth at 10^-8 M after 48 hrs by sulforhodamine B assay; details: SNB-75, 48 h, read-out: Activity
T47D [11] = assay: Growth inhibition of human T47D cells after 48 hrs by sulforhodamine B assay; details: for CC50: read-out: LC50 (the source's name)
Method in brief: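 Five-dose NCI 60 screen at 0.01, 0.1, 1, 10 and 100 µM, 48 h exposure after 24 h preincubation, in RPMI 1640 with 5% FBS and 2 mM glutamine. Fixed with TCA (10% final for adherent cells, 16% for suspension cells), stained with SRB, A515 read. Percent growth uses time-zero (Tz), control and treated plates. GI50, TGI and LC50 are read from the dose-response curves.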

UACC-257 = assay: Growth inhibition of human UACC257 cells after 48 hrs by sulforhodamine B assay; details: UACC-257, 48 h, read-out: LC50 (the source's name)
Method in brief: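 NCI-60 screen. Cells grown in RPMI 1640 with 5% FBS and 2 mM L-glutamine, plated at 5000–40,000 cells/well and preincubated 24 h at 37 °C, 5% CO2. A time-zero plate is TCA-fixed at drug addition. DMSO stocks diluted in medium; five concentrations (0.01, 0.1, 1, 10, 100 µM). Exposure 48 h, then cold TCA fixation and 0.4% SRB staining, absorbance at 515 nm. GI50 is taken from the growth-percentage curve relative to time zero and control.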

M14 [12] = assay: Growth inhibition of human M14 cells after 48 hrs by sulforhodamine B assay; details: M14, 48 h, read-out: LC50 (the source's name)
Method in brief: (§2)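 Adherent cells in RPMI 1640 with 5% FBS and 2 mM L-glutamine were plated at 5000–40,000 cells/well and grown 24 h. Five concentrations (0.01–100 µM, DMSO stock) were added for 48 h at 37 °C. Cells were fixed with cold TCA (10% final) and stained with SRB, read at 515 nm. GI50 came from log concentration–growth curves against time-zero and control plates.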

Malme-3M = assay: Growth inhibition of human MALME-3M cells after 48 hrs by sulforhodamine B assay; details: read-out: LC50 (the source's name); method in brief: as §2
HCT-116 = assay: Growth inhibition of human HCT116 cells after 48 hrs by sulforhodamine B assay; details: HCT-116, 48 h; for CC50: read-out: LC50 (the source's name)
Method in brief: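 Five-dose screen at NCI. Cells in RPMI 1640 with 5% FBS and 2 mM L-glutamine, seeded at 5000–40,000 cells/well and grown 24 h at 37 °C, 5% CO2 before dosing, with time-zero plates TCA-fixed. Drug diluted from DMSO stock to 0.01, 0.1, 1, 10 and 100 µM final, 48 h. Cells fixed with cold TCA (10% final), stained with 0.4% SRB and read at 515 nm. Percent growth from Tz, control and test absorbances; GI50, TGI and LC50 from dose-response curves.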

Structure (SMILES)	growth at 100 µM (T47D [1]) [%]	growth at 100 µM (SK-OV-3) [%]	growth at 100 µM [2] [%]	growth at 100 µM (OVCAR-5) [%]	growth at 100 µM (SK-MEL-28) [%]	growth at 100 µM (SK-MEL-5 [3]) [%]	growth at 100 µM (M14 [4]) [%]	growth at 100 µM (NCI-H522) [%]	growth at 100 µM (COLO 205) [%]	growth at 10 µM (SK-MEL-5 [5]) [%]	growth at 10 µM (MDA-MB-435 [6]) [%]	growth at 10 µM (SF-295) [%]	growth at 10 µM (SF-268) [%]	growth at 1 µM (MDA-MB-231 [7]) [%]	growth at 1 µM (U-251) [%]	growth at 0.1 µM (MDA-MB-231 [8]) [%]	growth at 0.1 µM (ACHN) [%]	growth at 0.1 µM (MDA-MB-435 [9]) [%]	growth at 0.1 µM (M14 [10]) [%]	growth at 0.01 µM (IGROV-1) [%]	other results
O=S(=O)(Nc1ccc(Cl)cc1)c1ccc2nc(-c3ccccc3)c(-c3ccccc3)nc2c1	37	65	69	90	82	52	77	67	73	-99	-25	-53	27	83	87	101	95	92	85	102	growth at 0.01 µM (SNB-75): 75%; GI50 (T47D [11]): 1.62 µM; CC50 (T47D [11]): > 100 µM; CC50 (UACC-257): > 100 µM; CC50 (M14 [12]): > 100 µM; CC50 (Malme-3M): > 100 µM; TGI (HCT-116): > 100 µM; CC50 (HCT-116): > 100 µM
O=S(=O)(Nc1ccccn1)c1ccc2nc(-c3ccccc3)c(-c3ccccc3)nc2c1	-1	37	58	99	82	41	69	31	57	-93	-25	-56	27	89	84	107	98	102	89	103	growth at 0.01 µM (SNB-75): 85%; GI50 (T47D [11]): 1.12 µM; TGI (T47D [11]): 5.14 µM; CC50 (T47D [11]): > 100 µM; CC50 (UACC-257): > 100 µM; CC50 (M14 [12]): > 100 µM; CC50 (Malme-3M): > 100 µM; GI50 (HCT-116): 2.17 µM; TGI (HCT-116): > 100 µM; CC50 (HCT-116): > 100 µM
